# Experimental data reported in PubChem BioAssay.
# Active and inactive are the calls of the source.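 The calls were made as follows, unless noted: active = viability at or below 10% of carrier control in both of two separate runs; inconclusive = viability at or below 10% in only one of the two runs; inactive = the rest.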
# Experiments:
# [1] = Her2 expression decrease, cell viability multiplex – SKBR3 breast tumor cells, AlphaScreen, ATP viability, primary screen (AID 461;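 active = Her2 level under about 52% in both replicate screens, with viability over 70% of control, limit read from the data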;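 as to Her2 level: lower value means less Her2 protein in the cells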;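 as to viability: percent of carrier control wells set as 100% viability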); conditions: SKBR3 Her2 protein level, 18-24 h, measured here: SKBR3 viability, ATP luminescence, at 10 µM
# [2] = molecular target: Receptor tyrosine-protein kinase erbB-2 (Homo sapiens) (UniProt P04626); assay: as above; conditions: 18-24 h, at 10 µM, stronger effect = lower value
# [3] = reduced viability of SK-BR-3 breast cancer cells – cell-based, 24 h, human, pilot screen (AID 572); conditions: SK-BR-3 viability, CellTiter-Glo luminescence, at 10 µM, stronger effect = lower value;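 also: compound exposure lasted between 18 and 24 h rather than exactly 24 h; 100% = carrier-treated control wells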
# [4] = HUVEC growth inhibition – cell-based, human, primary screen (AID 575;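 active = viability at or below 30% in both replicate assays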;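 also: 100% = median of untreated cell wells with 0.1% DMSO on each plate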); conditions: HUVEC proliferation, CellTiter-Glo luminescence, 72 h; at 10 µM; stronger effect = lower value
# How it was run: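 System – primary HUVEC, no more than 12 passages · Medium – Low-serum (2% FBS) EBM, supplemented · Times – 72 h exposure, 37 °C, 5% CO2, 30 min RT equilibration · Measured by – luminescent ATP assay · Read-out – % viability relative to median vehicle-well signal on each plate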
# [5] = H69AR cell proliferation blockers – human, duplicate replicates, primary screen (AID 580;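 active = viability at or under a set limit in both replicates, limit being median viability minus 3 SD, cut at about 48% in these data, passing the limit was not always enough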;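 also: 100% = mean luminescence of untreated wells and 0% = no signal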); conditions: H69AR lung tumor cells viability, ATP luminescence, 72 h; at 10 µM; stronger effect = lower value
# [6] = MRP1 drug-resistance reversers in H69AR cells – cell-based, doxorubicin co-treatment, pilot screen (AID 601;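 active = viability loss from added drug above about 55%, and viability with drug at most 40%, in both replicates, limit read from the data, passing the limit was not always enough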); conditions: CellTiter-Glo, 72 h, at 10 µM; for differential viability (reversal): stronger effect = higher value
# [7] = yeast transport mutant growth inhibition pilot in 384-well plates, post-Golgi transport modulator project (AID 636; in the data active = inhibition above about 31%); conditions: absorbance 615 nm, about 18 h, stronger effect = higher value
# [8] = growth suppression of yeast trafficking mutant, preliminary HTS, modulators of trafficking downstream of Golgi apparatus project, 1536-format plate, OD 615 nm (AID 637; in the data active = inhibition above about 30%); conditions: yeast transport mutant growth, absorbance 615 nm, 18 h; stronger effect = higher value
# [9] = H69AR cells + 2 uM doxorubicin, measured here: viability with 2 uM doxorubicin, stronger effect = lower value
# [10] = H69AR cells, compound alone cytotoxicity
# Chain of Receptor tyrosine-protein kinase erbB-2 (Homo sapiens) (P04626 whole entry, looked up): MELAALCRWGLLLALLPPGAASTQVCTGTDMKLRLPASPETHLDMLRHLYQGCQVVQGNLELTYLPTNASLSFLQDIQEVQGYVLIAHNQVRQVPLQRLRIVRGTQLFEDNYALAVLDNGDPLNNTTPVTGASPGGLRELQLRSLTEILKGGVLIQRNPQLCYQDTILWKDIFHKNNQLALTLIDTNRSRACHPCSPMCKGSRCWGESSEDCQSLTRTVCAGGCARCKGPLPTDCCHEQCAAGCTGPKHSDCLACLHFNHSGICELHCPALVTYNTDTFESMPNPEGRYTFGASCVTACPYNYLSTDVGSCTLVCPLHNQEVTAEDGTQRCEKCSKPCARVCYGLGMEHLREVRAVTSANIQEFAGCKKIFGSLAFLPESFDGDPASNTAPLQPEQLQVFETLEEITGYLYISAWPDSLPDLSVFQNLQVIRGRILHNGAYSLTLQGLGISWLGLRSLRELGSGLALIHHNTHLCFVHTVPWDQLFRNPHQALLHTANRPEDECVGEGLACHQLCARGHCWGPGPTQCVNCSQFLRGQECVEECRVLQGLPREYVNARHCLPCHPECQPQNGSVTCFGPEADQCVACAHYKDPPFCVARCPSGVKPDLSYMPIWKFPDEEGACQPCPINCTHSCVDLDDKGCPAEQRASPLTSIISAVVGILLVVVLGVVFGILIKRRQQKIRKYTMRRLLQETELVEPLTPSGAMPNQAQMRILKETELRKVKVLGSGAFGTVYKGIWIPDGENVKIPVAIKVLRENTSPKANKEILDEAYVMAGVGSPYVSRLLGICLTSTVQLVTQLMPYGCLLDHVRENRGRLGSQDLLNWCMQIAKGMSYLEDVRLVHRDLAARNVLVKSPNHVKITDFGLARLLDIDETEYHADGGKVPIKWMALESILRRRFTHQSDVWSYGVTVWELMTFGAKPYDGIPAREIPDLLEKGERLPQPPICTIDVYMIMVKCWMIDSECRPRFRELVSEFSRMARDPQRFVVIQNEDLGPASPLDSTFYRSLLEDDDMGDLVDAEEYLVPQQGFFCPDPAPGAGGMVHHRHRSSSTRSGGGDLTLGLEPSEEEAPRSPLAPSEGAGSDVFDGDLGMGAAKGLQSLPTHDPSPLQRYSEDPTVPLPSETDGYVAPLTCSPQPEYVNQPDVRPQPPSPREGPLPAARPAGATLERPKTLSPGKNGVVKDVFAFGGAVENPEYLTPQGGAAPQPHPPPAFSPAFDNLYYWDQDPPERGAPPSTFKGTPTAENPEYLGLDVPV
SMILES,viability [1] [%],Her2 level [2],viability [3],viability [4],viability [5],differential viability (reversal) ([6]; H69AR cells + 2 uM doxorubicin),"viability [6, 9] [%]","viability [6, 10] [%]",inhibition [7],inhibition [8]
COC(=O)c1sc(N2C(=O)C(O)=C(C(=O)c3ccc(C)o3)C2c2ccc(F)cc2)nc1C (stereo not given),95,81.5% (inactive),95% (inactive),113% (inactive),135% (inactive),61.4% (inactive),73.8,135,-1.08% (inactive),-1.48% (inactive)
CSc1cccc(NC(=O)C2CCCN2S(=O)(=O)c2ccc3c(c2)CCC(=O)N3)c1 (stereo not given),93,93.5% (inactive),93% (inactive),94.7% (inactive),89% (inactive),0.435% (inactive),88.6,89,-4.21% (inactive),-8.73% (inactive)
C[N+]1=C2CCCCCN2C(O)(c2ccccc2)C1 (stereo not given),97,85% (inactive),97% (inactive),101% (inactive),96.3% (inactive),-1.28% (inactive),97.6,96.3,-0.79% (inactive),1.29% (inactive)
O=C(NCCCNC1CCCCC1)c1ccc(/C=N/O)nc1,84,96% (inactive),84% (inactive),92.4% (inactive),103% (inactive),4.55% (inactive),98.6,103,-0.91% (inactive),-5.71% (inactive)
Cc1ccc(CCNC(=O)CC2Oc3ccc(C)cc3NC2=O)cc1 (stereo not given),90,93.5% (inactive),90% (inactive),74.5% (inactive),96% (inactive),3.38% (inactive),92.6,96,5.47% (inactive),-2.46% (inactive)
Cc1ccc(/C(O)=C2\C(=O)C(=O)N(CCCN(C)C)C2c2ccccn2)cc1 (stereo not given),101,93% (inactive),101% (inactive),118% (inactive),104% (inactive),-4.14% (inactive),108,104,-1.84% (inactive),4.43% (inactive)
CC1=NC(Nc2nc(C)c3ccccc3n2)=NC(C)(C)C1,78.5,72.5% (inactive),78.5% (inactive),74.3% (inactive),62.4% (inactive),-14.6% (inactive),77,62.4,-0.39% (inactive),-7.38% (inactive)
CCC(=O)N1CCc2cc(S(=O)(=O)CCC(=O)Nc3ccc(F)c(F)c3)ccc21,104,160% (inactive),104% (inactive),97.3% (inactive),92.3% (inactive),10.2% (inactive),82.1,92.3,0.13% (inactive),-6% (inactive)
O=C(COc1nnnc2ccccc12)N1CCCc2ccccc21,97,87% (inactive),97% (inactive),98.2% (inactive),98.3% (inactive),0.405% (inactive),97.9,98.3,-4.8% (inactive),6.07% (inactive)
O=C(NCc1cccs1)C1CC(=O)N(c2ccccc2)C1 (stereo not given),96.5,105% (inactive),96.5% (inactive),123% (inactive),111% (inactive),9.26% (inactive),101,111,-0.13% (inactive),-2.3% (inactive)
CC(C)c1ccc(S(=O)(=O)N2CCN(C(=O)c3cccc(F)c3)CC2)cc1,106,104% (inactive),106% (inactive),92% (inactive),88.3% (inactive),-8.65% (inactive),96.9,88.3,-5.73% (inactive),3.28% (inactive)
Cc1ccc(Cn2nnc3c(=O)n(CC(=O)NCC4CCCO4)cnc32)cc1 (stereo not given),97,88.5% (inactive),97% (inactive),105% (inactive),104% (inactive),13.4% (inactive),90.4,104,-6.05% (inactive),-0.79% (inactive)
O=C(c1cccnc1NCc1ccccc1)N1CCOCC1,77.5,126% (inactive),77.5% (inactive),86.4% (inactive),93.8% (inactive),0.76% (inactive),93,93.8,1.08% (inactive),23.2% (inactive)
O=C(Nc1ccccc1N1CCN(C(=O)c2ccc(Cl)cc2)CC1)c1cc2ccccc2o1,69.5,79.5% (inactive),69.5% (inactive),67.8% (inactive),85.5% (inactive),22.9% (inactive),62.6,85.5,2.53% (inactive),0.81% (inactive)
Cc1ccc(N=C2NC(=O)CS2)c(C)c1,71,91% (inactive),71% (inactive),89.7% (inactive),102% (inactive),5.32% (inactive),96.7,102,-5% (inactive),5.57% (inactive)
CCOC(=O)N1CCN(c2c(NCCN(C)Cc3ccccc3)c(=O)c2=O)CC1,98,95% (inactive),98% (inactive),84.3% (inactive),99% (inactive),6.12% (inactive),92.9,99,0.27% (inactive),-2.3% (inactive)

SMILES,viability [1] [%],Her2 level [2],viability [3],viability [4],viability [5],differential viability (reversal) ([6]; H69AR cells + 2 uM doxorubicin),"viability [6, 9] [%]","viability [6, 10] [%]",inhibition [7],inhibition [8]
C=C(Cl)COC(=O)[C@H]1C2C=CC(C2)C1C(=O)O (stereo not given in full),99.5,120% (inactive),99.5% (inactive),106% (inactive),101% (inactive),3.48% (inactive),98,101,-2.8% (inactive),-6.67% (inactive)
COc1ccccc1CC1(C)NC(=O)N(CC(=O)Nc2cc(C)on2)C1=O (stereo not given),106,86% (inactive),106% (inactive),106% (inactive),92.7% (inactive),9.12% (inactive),83.6,92.7,-5.81% (inactive),4.13% (inactive)
O=C(O)CCc1ccc(-c2ccc(Br)cc2)n1CC(=O)O,102,102% (inactive),102% (inactive),91.9% (inactive),101% (inactive),2.92% (inactive),98,101,-0.51% (inactive),-3.67% (inactive)
Clc1ccc(OCc2nc(-c3ccccn3)no2)c(Br)c1,82.5,92.5% (inactive),82.5% (inactive),55.6% (inactive),102% (inactive),3.96% (inactive),98.4,102,-0.26% (inactive),-8.67% (inactive)
COc1cccc(-n2nc(C(=O)Nc3ccc4c(c3)OCO4)c3ccccc3c2=O)c1,109,80.5% (inactive),109% (inactive),85.1% (inactive),92.2% (inactive),5.91% (inactive),86.3,92.2,-2.16% (inactive),-1.27% (inactive)
CCCCOC(=O)CN1C(=O)c2ccc(C(=O)OCCCC)cc2C1=O,87,94% (inactive),87% (inactive),92.3% (inactive),106% (inactive),10.4% (inactive),95.3,106,-2.97% (inactive),0.82% (inactive)
O=C(OCc1ccccc1F)c1ccc2c(c1)OCCO2,122,86% (inactive),122% (inactive),103% (inactive),92% (inactive),9.29% (inactive),82.7,92,-5.47% (inactive),-5.08% (inactive)
Cc1ccc(C2N(c3ccc(Cl)c(Cl)c3)C(=O)C3CCCN32)o1 (stereo not given),99,82.5% (inactive),99% (inactive),78.7% (inactive),96.2% (inactive),6.78% (inactive),89.4,96.2,-1.45% (inactive),0.32% (inactive)
CCCCC(CC)CNC(=O)C1CCCN(S(=O)(=O)c2cnc[nH]2)C1 (stereo not given),91.5,95.5% (inactive),91.5% (inactive),105% (inactive),92.2% (inactive),-1.91% (inactive),94.1,92.2,-2.67% (inactive),2.79% (inactive)
CC(=O)N1CCN(S(=O)(=O)c2cccc(C(=O)Nc3ccc4c(c3)CCC4)c2)CC1,76.5,90.5% (inactive),76.5% (inactive),77.9% (inactive),98% (inactive),4.81% (inactive),93.2,98,-5.53% (inactive),5% (inactive)
O=C1CC(C2CCCO2)C(=O)N1Cc1ccccc1 (stereo not given),98,94% (inactive),98% (inactive),90.2% (inactive),103% (inactive),3.39% (inactive),99.4,103,-6.08% (inactive),-0.66% (inactive)
CCOc1ccc2[nH]c(=O)c(CN(Cc3nnnn3CCc3ccccc3)CC3CCCO3)cc2c1 (stereo not given),78.5,89% (inactive),78.5% (inactive),90.6% (inactive),78.7% (inactive),21.2% (inactive),57.5,78.7,-5.34% (inactive),-11.6% (inactive)
O=C1COc2ccc(C(=O)NCc3ccco3)cc2N1,95.5,86% (inactive),95.5% (inactive),105% (inactive),104% (inactive),7.71% (inactive),96.1,104,-2.11% (inactive),-7.26% (inactive)
O=S(=O)(NCCSc1ccccc1)c1cccs1,95,86% (inactive),95% (inactive),102% (inactive),86.4% (inactive),11.9% (inactive),74.6,86.4,-6.49% (inactive),-5.5% (inactive)
CCOC(=O)N1CCN(c2nc(-c3ccc(Cl)cc3)cs2)CC1,79.5,125% (inactive),79.5% (inactive),98.3% (inactive),89.1% (inactive),-9.49% (inactive),98.6,89.1,-4.23% (inactive),-7.83% (inactive)
COCCn1nnnc1C(c1cc2cc(OC)ccc2[nH]c1=O)N1CCC(Cc2ccccc2)CC1 (stereo not given),124,80% (inactive),124% (inactive),65.4% (inactive),9.35% (active),-15.4% (inactive),24.8,9.35,-7.87% (inactive),-2.38% (inactive)
